Experimental data taken from the array DNA melting data of Ke et al. (doi:10.1101/2024.01.08.574731).

What was measured:
[1] = folding enthalpy; higher = less favourable; fluorescence melt of hairpins on a sequencing array, two-state fit; settings: sodium 0.088 M
In short: (§1)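 To match UV melts, fitted temperatures were raised by 9.35 °C. These fits were bootstrapped two-state models that gave melting temperature and folding enthalpy, combined by inverse variance over four replicates. The input was normalised Cy3 fluorescence of library hairpins with annealed Cy3 and quencher oligos on a sequenced MiSeq flow cell, imaged in 50 mM Na-HEPES pH 8.0, 25 mM NaCl in 2.5 °C steps up to 60 °C.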

[2] = melting temperature; fluorescence melt of hairpins on a sequencing array, two-state fit, raised by 9.35 °C to match UV melts; settings: sodium 0.088 M
In short: as §1

| Sequence | folding enthalpy [1] [kcal/mol] | Tm [2] [°C] |
| --- | --- | --- |
| GGTGGCCGAAAGGCAACC (((.(((....))).))) | -28.1 | 66.5 |
| GGTGCCGAAAGGCCTACC ((((((....)))..))) | -10.7 | 39.6 |
| GCGTCCGGAAACAGACGC (((((.(....).))))) | -36.1 | 54 |
| GCGCAGGGAAACCCACGC (((..((....))..))) | -26.7 | 43.9 |
| GCATACGGAAACGTGTGC (((.(((....))).))) | -50.6 | 55 |
| GCGGATCCCGC ((((...)))) | -23.4 | 53.6 |
| GTCAATGGAAACATTGAC (((((((....))))))) | -39.8 | 58.9 |
| GCGGCCTACCGC ((((....)))) | -29.4 | 55.8 |
| GGTATACGAAAGTACACC (((.(((....))).))) | -28.7 | 40 |
| GATCCCACGGGGATC ((((((...)))))) | -33.5 | 65.6 |
| GCTATGCGAAAGCCCAGC (((..((....))..))) | -11.6 | 29 |
| GAGCTACGAAAGTACCTC (((.(((....))).))) | -19 | 30.6 |
| GGTCTCGGAAACGAGATC (.(((((....))))).) | -38.2 | 52.1 |
| GATCTCGGTGGAGATC ((((((....)))))) | -4.26 | 68.6 |
| GCTGTGCGAAAGCATGGC ((..(((....)))..)) | -22.4 | 59.5 |
| GCGTGGCGAAAGCGCCGC (((..((....))..))) | -19.1 | 56.2 |
| GAACCTGGAAACAAGTTC ((((.((....)).)))) | -15.9 | 26.8 |
| GGCGACGAAAGTCTCGCC ((((((....)))..))) | -25.7 | 55.2 |
| GCTGAATCGAAAGATAGC (((..(((....)))))) | -17.3 | 31.9 |
| GAGAGCGAAAGCTAGCTC ((((((....)))..))) | -13.8 | 36.6 |
| GATCAAGGCCTTGATC ((((((....)))))) | -51.6 | 55 |
| CACGAGAAATCGTG (((((....))))) | -23.5 | 50.6 |
| GCGACCCTTCGC ((((....)))) | -26.3 | 51.1 |
| GAAAACGAAAGTTCTTTC ((((((....)))..))) | -15.9 | 28.9 |

| Sequence | folding enthalpy [1] [kcal/mol] | Tm [2] [°C] |
| --- | --- | --- |
| GCGTAGCGAAAGCTTGGC ((..(((....)))..)) | -7.38 | 36.5 |
| GAGCCTCCGAAAGGACTC (((..(((....)))))) | -11.8 | 31.9 |
| GCCTTGACGAAAGTCGGC (((..(((....)))))) | -16 | 50.3 |
| GCATCTGGAAACAAATGC ((((.((....)).)))) | -21.8 | 32.6 |
| GATCCAATTCTGGATC ((((((....)))))) | -39.7 | 49.5 |
| GCTGTGGGAAACCATAGC (((.(((....))).))) | -22.3 | 50 |
| GATCGTCGAAACGATC ((((((....)))))) | -38.3 | 53.5 |
| GGTGGCCGAAAGGCGACC (((.(((....))).))) | -30.2 | 66.2 |
| GACTGGGGAAACCCAGTC (((((((....))))))) | -40.3 | 66.6 |
| GCTACGCGAAAGCCCAGC (((..((....))..))) | -6.89 | 33.3 |
| GCCAACGAAAGTTGTGGC ((((((....)))..))) | -18.4 | 48.4 |
| GACTGGCGAAAGCCGTC (((.(((....)))))) | -11.5 | 67 |
| GGGCAAGCGAAAGCTCCC (((..(((....)))))) | -19 | 44.6 |
| GCGTGGAAACGC ((((....)))) | -30.1 | 58.8 |
| GATTACGAAAGTAAAATC ((((((....)))..))) | -17.6 | 28.5 |
| GCCTTAGGAAACCAAGGC (((((.(....).))))) | -27.4 | 45.2 |
| GGAAAACGAAAGTTCTCC (((.(((....))).))) | -24.8 | 35.7 |
| GCGTACGGAAACGTGTGC ((..(((....)))..)) | -29.1 | 44.7 |
| GGTAAGCGAAAGCTCACC (((.(((....))).))) | -25.5 | 46.9 |
| GCCGACGAAAGTCGAGGC ((((((....)))..))) | -16.5 | 59.5 |
| GACAGGGGAAACCCCATC ((..(((....)))..)) | -13.2 | 27.1 |
| GCGGCGCGAAAGCCTCGC (((..((....))..))) | -18.6 | 55.8 |
| GGATGTCGAAAGACCTCC (((.(((....))).))) | -29 | 46.5 |
| GCGTAGCGAAAGCAAGGC ((.(.((....)).).)) | -7.5 | 35.5 |

| Sequence | folding enthalpy [1] [kcal/mol] | Tm [2] [°C] |
| --- | --- | --- |
| GGTGGCGAAAGCCTAACC ((((((....)))..))) | -16.5 | 43.7 |
| GATCTCGACGGAGATC ((((((....)))))) | -48.4 | 54.3 |
| GGCAAGCGAAAGCTCGCC (((.(((....))).))) | -22.9 | 59.7 |
| TACTGGAAACAGTA (((((....))))) | -15.8 | 36.8 |
| GATCATAACAATGATC ((((((....)))))) | -32.1 | 47 |
| GTATTGACGAAAGTCTAC (((..(((....)))))) | -8.47 | 25.1 |
| ACTGAGAAATCAGT (((((....))))) | -19.8 | 34.8 |
| GATCAGACTCTGATC ((((((...)))))) | -35 | 47.1 |
| TGCGAGAAATCGCA (((((....))))) | -18.2 | 54.3 |
| AGTCTGAAAAGACT (((((....))))) | -19.6 | 47 |
| GCCCAAGGAAACTTGAGC ((.((((....)))).)) | -25.1 | 37.7 |
| GATCGACGGCTCGATC ((((((....)))))) | -42.7 | 50.5 |
| GGTTGCGAAAGCAAAACC ((((((....)))..))) | -19.5 | 48.9 |
| GGGATCGAAAGATTACCC ((((((....)))..))) | -17.4 | 32.4 |
| GGTGGGGAAACCCACC ((((((....)))))) | -42.9 | 68.1 |
| GGACTGACGAAAGTCTCC (((..(((....)))))) | -9.45 | 28.6 |
| GAGTAACGAAAGTTCTC (((.(((....)))))) | -21.9 | 37.1 |
| GCATCTGGAAACGGATGC (((((.(....).))))) | -44.6 | 53.8 |
| GATCCATAACTGGATC ((((((....)))))) | -33.9 | 48.1 |
| GCGTTAGGACGC ((((....)))) | -25.4 | 52.9 |
| GAATACGGAAACGTACTC ((.((((....)))).)) | -9.11 | 28.4 |
| GATTGTGGAAACACAGTC ((.((((....)))).)) | -26.4 | 42.6 |
